# What was measured:
# [1] = tested on: GTPase KRas (Homo sapiens), P01116 [G12C]; assay: Inhibition of KRAS G12C mutant (unknown origin) at 10 uM incubated for 2 hrs in presence of GDP by rapidfire mass spectrometry analysis relative to control
# Outline: (§1)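 GDP-bound KRASG12C (2 μM) incubated with 10 μM compound. Intact-protein mass spectrometry quantifies relative % covalent adduct at Cys12 at the stated time point.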
# [2] = tested on: GTPase KRas (Homo sapiens), P01116 [G12C]; assay: Inhibition of KRAS G12C mutant (unknown origin) at 10 uM incubated for 20 hrs in presence of GDP by rapidfire mass spectrometry analysis relative to control; outline: as §1
# [3] = tested on: GTPase KRas (Homo sapiens), P01116 [G12C]; assay: Inhibition of KRAS G12C mutant (unknown origin) assessed as pseudo first order rate constant incubated for 0.02 to 20 hrs in presence of GDP by rapidfire mass spectrometry analysis
# Outline: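 GDP-bound KRASG12C (2 μM) with 10 μM compound. Intact-protein MS measures covalent adduct at Cys12 after 0.02, 0.2, 2 and 20 h. Conversions between 10% and 90% are converted to kobs/[I] (M–1 s–1) under pseudo-first-order kinetics.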
# [4] = Half life of compound in phosphate buffer at pH 7.4 in presence of GSH by LC/MS analysis; type: physicochemical; settings: phosphate buffer with GSH
# Outline: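 Intrinsic thiol reactivity toward 5 mM glutathione. Half-life is taken from the rate at which parent compound disappears.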
# [5] = tested on: GTPase KRas (Homo sapiens), P01116 [G12C]; assay: Inhibition of KRAS G12C mutant (unknown origin) at 10 uM incubated for 0.2 hrs in presence of GDP by rapidfire mass spectrometry analysis relative to control; outline: as §1
# [6] = tested on: GTPase KRas (Homo sapiens), P01116 [G12C]; assay: Inhibition of KRAS G12C mutant (unknown origin) at 10 uM incubated for 0.02 hrs in presence of GDP by rapidfire mass spectrometry analysis relative to control
# Outline: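 Intact-protein mass spectrometry of covalent adduct formation at Cys12 of GDP-bound KRASG12C. Test compound at 10 μM, with read-outs at 0.02, 0.2, 2 and 20 h. Values are the relative % of protein bound, measured directly under pseudo-first-order conditions. Earlier incubations in the paper used 2 μM protein.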
# GTPase KRas [7] = target: GTPase KRas (Homo sapiens, UniProt P01116, G12C); assay: Inhibition of KRAS G12C mutant in human MIAPaCa2 cells assessed as reduction in EGF-induced ERK1/2 phosphorylation incubated for 4 hrs followed by EGF addition by luminescence based assay; type: cell-based
# GTPase KRas [8] = target: GTPase KRas (Homo sapiens, UniProt P01116, C118A/G12C); assay: Inhibition of GDP bound N terminal His-tagged KRAS G12C/C118A mutant (unknown origin) (1 to 169 residues) assessed as reduction in SOS-mediated guanine nucleotide exchange preincubated for 2 hrs followed by addition of SOS and GTP and measured after 1 hr by alphascreen assay
# Outline: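 Inhibitor preincubated with protein 2 h, then SOS1 and GTP added to exchange GTP into the nucleotide site. GTP loading read as proximity of RAF Ras-binding domain, which binds only active KRAS. IC50 from dose response.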
# [9] = Solubility of compound in FASIIF measured after 72 hrs by HPLC; type: physicochemical; settings: FaSSIF
# Outline: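 Solubility in fasted-state simulated intestinal fluid, measured by HPLC after equilibration at room temperature for 72 h.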
# MIA PaCa-2 = assay: Cytotoxicity against human MIAPaCa2 cells assessed as reduction in cell viability measured after 72 hrs by Celltiter-Glo luminescent cell viability assay; type: functional, cell-based; settings: MIA PaCa-2, 72 h
# Outline: (§2)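 Cell viability in MIA PaCa-2 (KRAS p.G12C) or A549 (KRAS p.G12S) cells, read by CellTiter-Glo luminescence.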
# A549 = assay: Cytotoxicity against human A549 cells assessed as reduction in cell viability measured after 72 hrs by Celltiter-Glo luminescent cell viability assay; type: functional, cell-based; settings: A549, 72 h; outline: as §2
# [10] = Intrinsic clearance in mouse liver microsomes at 1 uM measured after 30 mins in presence of NADPH by LC-MS analysis; type: ADME, Microsome; settings: read-out: CLH
# [11] = Intrinsic clearance in rat liver microsomes at 1 uM measured after 30 mins in presence of NADPH by LC-MS analysis; type: ADME, Microsome; settings: read-out: CLH
# [12] = Intrinsic clearance in human liver microsomes at 1 uM measured after 30 mins in presence of NADPH by LC-MS analysis; type: ADME, Microsome; settings: read-out: CLH
# [13] = Hepatic intrinsic clearance in mouse hepatocytes assessed per 10^6 cells at 0.5 uM after 60 mins; type: ADME, cell-based, Hepatocyte; settings: read-out: CLH
# Outline: (§3)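 Intrinsic clearance in mouse, rat or human hepatocytes. Compound at 0.5 μM, 0.5 million cells/mL, incubated 60 min.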
# [14] = Hepatic intrinsic clearance in rat hepatocytes assessed per 10^6 cells at 0.5 uM after 60 mins; type: ADME, cell-based, Hepatocyte; settings: read-out: CLH; outline: as §3
# [15] = Hepatic intrinsic clearance in human hepatocytes assessed per 10^6 cells at 0.5 uM after 60 mins; type: ADME, cell-based, Hepatocyte; settings: read-out: CLH; outline: as §3
# [16] = Plasma protein binding in mouse assessed as unbound fraction at 5 uM by ultracentrifugation method; type: ADME, cell-free
# Outline: (§4)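 Plasma protein binding measured by ultracentrifugation, compound at 5 μM.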
# [17] = Plasma protein binding in rat assessed as unbound fraction at 5 uM by ultracentrifugation method; type: ADME, cell-free; outline: as §4
# [18] = Plasma protein binding in human assessed as unbound fraction at 5 uM by ultracentrifugation method; type: ADME, cell-free; outline: as §4
# [19] = Clearance in mouse at […]; type: ADME, organism-based; settings: in vivo
# Outline: (§5)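 Mouse and rat PK: single 1 mg/kg iv dose given in 100% DMSO, and 10 mg/kg po dose given in 1% Tween 80, 2% HPMC, 97% water.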
# [20] = Volume of distribution at steady state in mouse at […]; type: ADME, organism-based; settings: in vivo; outline: as §5
# [21] = Half-life in mouse at 10 mg/kg, po; type: ADME, organism-based; settings: in vivo; outline: as §5
# [22] = Oral bioavailability in mouse at 10 mg/kg; type: ADME, organism-based; settings: in vivo; outline: as §5
# [23] = Clearance in rat at […]; type: ADME, organism-based; settings: in vivo; outline: as §5
# [24] = Volume of distribution at steady state in rat at […]; type: ADME, organism-based; settings: in vivo; outline: as §5
# [25] = Half-life in rat at 10 mg/kg, po; type: ADME, organism-based; settings: in vivo; outline: as §5
# [26] = Oral bioavailability in rat at 10 mg/kg; type: ADME, organism-based; settings: in vivo; outline: as §5
Compound,inhibition [1],inhibition [2],K [3],half-life [4],inhibition [5],inhibition [6],IC50 (GTPase KRas [7]),also measured
C=CC(=O)N1CC(NC(=O)Cn2cc(C(=O)NCCc3ccccc3)c3cc(Br)ccc32)C1,59%,100%,12 M⁻¹ s⁻¹,1.67 h,,,,
C=CC(=O)N1CC(NC(=O)Cn2cc(C(=O)N3CCc4c(Cl)cccc4C3)c3cc(Br)ccc32)C1,100%,100%,188 M⁻¹ s⁻¹,1.67 h,67%,,,
C=CC(=O)N1CC(NC(=O)Cn2cc(C(=O)NCc3ccccc3)c3cc(Br)ccc32)C1,29%,93%,5 M⁻¹ s⁻¹,1.67 h,,,,
C=CC(=O)N1CC(NC(=O)Cn2c(C3CC3)c(C(=O)N3CCc4c(cccc4OC)C3)c3cc(Br)ccc32)C1,100%,,549 M⁻¹ s⁻¹,1.67 h,90%,35%,0.604 µM,
C=CC(=O)N1CC(NC(=O)COc2ccc(Br)cc2NC(=O)c2cc(C)no2)C1,11%,63%,2 M⁻¹ s⁻¹,,,,,
C=CC(=O)N1CC(NC(=O)Cn2cc(C(=O)N3CCc4c(cccc4OC)C3)c3cc(Br)ccc32)C1,100%,100%,230 M⁻¹ s⁻¹,1.67 h,92%,13%,11.4 µM,
C=CC(=O)N1CC(NC(=O)Cn2cc(C(=O)N3CCc4c(F)cccc4C3)c3cc(Br)ccc32)C1,100%,100%,247 M⁻¹ s⁻¹,1.67 h,77%,,,
C=CC(=O)N1CC(NC(=O)Cn2cc(C(=O)N3CCc4cc(Cl)ccc4C3)c3cc(Br)ccc32)C1,100%,100%,132 M⁻¹ s⁻¹,1.67 h,55%,,,
C=CC(=O)N1CC(NC(=O)Cn2ccc3cc(Br)ccc32)C1,14%,67%,2 M⁻¹ s⁻¹,1.67 h,,,,IC50 (GTPase KRas [8]): > 250 µM
C=CC(=O)N1CC(NC(=O)Cn2c(C)c(C(=O)N3CCc4c(cccc4OC)C3)c3cc(Cl)ccc32)C1,100%,100%,69 M⁻¹ s⁻¹,1.67 h,34%,,3.55 µM,
C=CC(=O)N1CC(NC(=O)Cn2cc(C(=O)N(C)Cc3ccccc3)c3cc(Br)ccc32)C1,35%,100%,6 M⁻¹ s⁻¹,1.67 h,,,,
C=CC(=O)N1CC(NC(=O)Cn2c(C)c(C(=O)N3CCc4c(cccc4OC)C3)c3cc(Br)ccc32)C1,100%,100%,256 M⁻¹ s⁻¹,1.67 h,91%,14%,1.68 µM,
C=CC(=O)N1CC(NC(=O)Cn2cc(C(=O)N3CCc4cc(F)ccc4C3)c3cc(Br)ccc32)C1,100%,100%,326 M⁻¹ s⁻¹,1.67 h,86%,,,
C=CC(=O)N1CC(NC(=O)Cn2c(C3CC3)c(C(=O)N3CCc4c(cccc4OC)C3)c3cc(Cl)cc(C)c32)C1,100%,100%,2640 M⁻¹ s⁻¹,1.33 h,94%,69%,,solubility at 72 h [9]: 252 µM; IC50 (MIA PaCa-2): 0.067 µM; IC50 (A549): 9.33 µM; microsomal CLint at 1 µM [10]: 708 µL/min/mg; microsomal CLint at 1 µM [11]: 197 µL/min/mg; microsomal CLint at 1 µM [12]: 161 µL/min/mg; hepatocyte CLint at 0.5 µM [13]: 228 µL/min/1e6 cells; hepatocyte CLint at 0.5 µM [14]: 293 µL/min/1e6 cells; hepatocyte CLint at 0.5 µM [15]: 53 µL/min/1e6 cells; fraction unbound at 5 µM [16]: 0.02; fraction unbound at 5 µM [17]: 0.02; fraction unbound at 5 µM [18]: 0.04; CL/F [19]: 107 mL/min/kg; Vdss [20]: 2.9 L/kg; half-life [21]: 0.9 h; bioavailability [22]: 8%; CL/F [23]: 65 mL/min/kg; Vdss [24]: 2.6 L/kg; half-life [25]: 0.7 h; bioavailability [26]: < 1%
C=CC(=O)N1CC(NC(=O)Cn2c(C)c(C(=O)N3CCc4c(cccc4OC)C3)c3cc(Cl)cc(C)c32)C1,100%,100%,583 M⁻¹ s⁻¹,1.67 h,85%,40%,,
C=CC(=O)N1CC(NC(=O)Cn2cc(C(=O)N3CCc4ccccc4C3)c3cc(Br)ccc32)C1,100%,100%,308 M⁻¹ s⁻¹,1.67 h,100%,0%,,
C=CC(=O)N1CC(NC(=O)COc2ccc(Br)cc2)C1,,,0.3 M⁻¹ s⁻¹,,,,,
C=CC(=O)N1CC(NC(=O)Cn2cc(C(=O)N3CCc4c(cccc4OC)C3)c3cc(Br)cc(C)c32)C1,100%,100%,> 400 M⁻¹ s⁻¹,1.67 h,100%,,,
C=CC(=O)N1CC(NC(=O)Cn2c(C)c(C(=O)N3CCc4c(cccc4OC)C3)c3cc(Br)cc(C)c32)C1,100%,,83 M⁻¹ s⁻¹,1.67 h,39%,,0.299 µM,
C=CC(=O)N1CC(NC(=O)COc2ccc(Br)cc2C(=O)N2CC=C(c3ccccc3)C2)C1,,,26 M⁻¹ s⁻¹,1.67 h,,,11.3 µM,IC50 (GTPase KRas [8]): 2.78 µM

# — ChEMBL document CHEMBL4364340, “Discovery of N-(1-Acryloylazetidin-3-yl)-2-(1H-indol-1-yl)acetamides as Covalent Inhibitors of KRASG12C” (ACS Med Chem Lett, 2019)
